Experimental data from ChEMBL document CHEMBL2034977, “Discovery of CX-6258. A Potent, Selective, and Orally Efficacious pan-Pim Kinases Inhibitor” (ACS Med Chem Lett, 2012).

Key:
Assay type in all cases: ADME, organism-based; call rule not given here
[1] = Volume of distribution in iv dosed mouse; details: in vivo
In short: (§1)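 Mouse pharmacokinetics after IV and oral dosing. Vehicle D5W. Clearance, volume of distribution, half-life, AUC over 0−24 h and oral bioavailability were derived. Each value is the average of four animals.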

[2] = Half life in iv dosed mouse; details: in vivo; in short: as §1
Mus musculus = organism: Mus musculus; assay: Drug metabolism in mouse assessed as formation of 3-((5-(3-(1,4-diazepane-1-carbonyl)phenyl)furan-2-yl)methylene)-5-chloroindolin-2-one; details: in vivo
[3] = AUC (0 to 24 hrs) in po dosed mouse; design: time < 24 hr, route oral; details: plasma; in short: as §1
[4] = Oral bioavailability in mouse; details: in vivo; in short: as §1
[5] = Clearance in iv dosed mouse; details: in vivo; in short: as §1

With `CN1CCCN(C(=O)c2cccc(-c3ccc(/C=C4/C(=O)Nc5ccc(Cl)cc54)o3)c2)CC1` the Vd [1] was 85 L/kg, the half-life [2] was 27 h and the Drug metabolism (Mus musculus) was “Active”. It also gave an AUC(0-t) at 24 h [3] of 1020 ng·h/mL, a bioavailability [4] of 23% and a clearance [5] of 35 mL/min/kg.
